This is a sample that favours compounds with a hit; in the whole collection about 1.5% have one here.
T cell HTS: modulates CD8 T cell binding to vesicles; hit rate 0.068% among 330,000; response (vesicle binding), % at 7 µM; 2C CD8+ T cell-vesicle binding, flow cytometry; hits give low values;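 active = response, share of CD8 T cells binding vesicles, and their 90th percentile fluorescence all below set limits, cut at about 80% in these data, passing the limit was not always enough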;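 also: values below 100% mean blocked vesicle binding to the CD8+ T cells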
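incubation = binding step 1.5 h, 37 °C, antibody labelling 20 min, ice | test system = 2C mouse CD8+ T cells | read-out basis = percent CD8+ FL2 mean versus row control | controls = Peptide-free naked vesicles (low) and QL9 vesicles with 0.7% DMSO vehicle (high) | detection = flow cytometry of vesicle-bound cells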
Arr AP2 block: human beta-arrestin and AP2 interaction inhibition | hit rate 0.31% among 340,000 | FITC-arrestin peptide / GST-AP2 beads, flow cytometry; AP2 beta2 appendage carries R879A mutation | inhibition, % at 10 µM;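 active = inhibition above a set limit, near 3 SD of compounds lacking own fluorescence, cut at about 54% in these data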;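 also: plate controls were DMSO wells for no effect and 5 µM unlabelled arrestin peptide for full effect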
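Test system: GST-tagged AP2 beta2-adaptin appendage (R879A) on 4 µm glutathione beads; also added: fluorescein-tagged arrestin peptide at 50 nM final; timing: 12 min plus 1 h, RT; signal: flow cytometry, FL1 (488/535 nm); read-out: percent drop in bead-associated FITC signal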
Pemphigus Ab inh: blocks pemphigus antibody binding to human desmoglein-3; hit rate 0.48% among 310,000; DSG3-coupled beads, scFv-anti-DSG3-GFP binding, flow cytometry; hits give low values; P32926; binding (percent of control), % at 10 µM;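 active = binding more than 3 SD below its plate's average and above zero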;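 also: hits lower antibody fragment binding to DSG3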
Target sequence (P32926 whole entry, looked up, the tested form may be a part): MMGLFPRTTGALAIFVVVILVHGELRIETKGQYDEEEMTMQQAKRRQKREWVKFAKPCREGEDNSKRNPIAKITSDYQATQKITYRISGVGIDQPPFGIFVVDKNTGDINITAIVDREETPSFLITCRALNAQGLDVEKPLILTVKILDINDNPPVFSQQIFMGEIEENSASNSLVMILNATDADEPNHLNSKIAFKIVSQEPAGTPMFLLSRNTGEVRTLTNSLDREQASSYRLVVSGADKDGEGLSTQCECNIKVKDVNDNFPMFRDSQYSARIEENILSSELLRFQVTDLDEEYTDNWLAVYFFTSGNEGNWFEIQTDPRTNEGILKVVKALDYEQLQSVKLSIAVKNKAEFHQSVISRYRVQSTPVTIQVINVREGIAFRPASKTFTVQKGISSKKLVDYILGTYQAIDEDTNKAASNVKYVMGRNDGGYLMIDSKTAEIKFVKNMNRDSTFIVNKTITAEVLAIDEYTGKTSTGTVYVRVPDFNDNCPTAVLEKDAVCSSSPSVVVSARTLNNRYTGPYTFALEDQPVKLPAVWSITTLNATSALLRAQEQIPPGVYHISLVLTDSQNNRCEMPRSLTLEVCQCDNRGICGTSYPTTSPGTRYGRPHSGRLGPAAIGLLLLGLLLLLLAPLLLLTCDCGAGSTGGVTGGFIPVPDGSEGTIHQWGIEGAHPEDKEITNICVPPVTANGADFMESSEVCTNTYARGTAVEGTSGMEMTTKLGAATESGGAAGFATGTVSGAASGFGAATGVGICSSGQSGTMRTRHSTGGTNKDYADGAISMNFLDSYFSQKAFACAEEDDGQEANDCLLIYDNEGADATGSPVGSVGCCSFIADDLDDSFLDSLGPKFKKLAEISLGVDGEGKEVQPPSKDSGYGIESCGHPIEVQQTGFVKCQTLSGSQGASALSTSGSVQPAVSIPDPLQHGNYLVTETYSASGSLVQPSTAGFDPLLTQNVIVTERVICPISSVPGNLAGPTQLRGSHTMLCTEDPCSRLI
HDAC3 inh: blocks human histone deacetylase 3; inhibition, % at 8.3 µM; recombinant HDAC3, fluorogenic peptide/trypsin coupled, fluorescence; hit rate 0.15% among 320,000; AID 2718; O15379; in the data active = inhibition above about 26%, passing the limit was not always enough
LANA-H2B inh: blocks KSHV LANA binding to histone H2A/H2B | Q9QR71 | cell-free LANA-H2A/H2B peptide, fluorescence polarization | inhibition, % (no concentration beside the values) | hit rate 0.6% among 320,000; in the data active = inhibition mostly above about 10%, no sharp cut-off; inactive = mostly below about 6.7%
* = called active by the depositor; i = inactive; ? = inconclusive; . = not tested or not shown; + = active, no number.

SMILES | T cell HTS | Arr AP2 block | Pemphigus Ab inh | HDAC3 inh | LANA-H2B inh
C[C@@H]1CC[C@]2(O[C@H](CCO)C[C@H](O)[C@H]2O)O1 | 180 | 1 | 111 | -5 | -3
CCOc1ccc(N(CC)S(=O)(=O)c2ccc3c(c2)n(C)c(=O)c(=O)n3C)cc1 | 350 | -2 | -11* | . | .
Cn1c(=O)[nH]c(=O)c2c1nc(N1CCNCC1)n2Cc1ccccc1 | 174 | 7 | 120 | 3 | -1
COc1ccccc1/C=C/C(=O)OCC(=O)c1cc(C)n(C)c1C | 249 | 11 | 103 | 5 | +
CCOc1ccc(NC(=O)CCN2C(=O)CSc3ccccc32)cc1 | 291 | -8 | . | 1 | -361
CCOC(=O)C(NC(=O)N(C)C)(Nc1sc(C)c(CC)c1C#N)C(F)(F)F (stereo not drawn) | 216 | 2 | 113 | 32* | 4
COc1ccc(N2CCN(C(=O)CCCCCn3c(=S)[nH]c4ccc(N5CCOCC5)cc4c3=O)CC2)cc1 | . | . | 100 | . | .
Clc1ccccc1CSc1cnnc2ccccc12 | . | 1 | 113 | . | .
CCCn1c(SCC(=O)N(C)C2CCCCC2)n[nH]c1=O | . | . | 96 | . | .
CON(C)C(=O)CC(CNC(=O)OC(C)(C)C)c1ccc(Cl)cc1 (stereo not drawn) | i | 27 | 99 | -3 | -2
CCCCCCN1C=CC(=C/C=C(\C#N)C(=O)OCC)C=C1 | 98 | -8 | 146 | -3 | -11
Cn1c(=O)c2ccccc2n2c(CCl)nnc12 | 380 | -13 | 27* | -7 | 1
Cc1ccc2nc3c(cc2c1)c(NS(=O)(=O)c1ccccc1)nn3CC(C)C | 506 | 12 | 83* | 1 | 0
COc1ccc(C(=O)COC(=O)Cn2nnc3ccccc32)cc1Br | 476 | -3 | 120 | 13 | -3
O=C(COc1ccc2c(-c3ccccc3)cc(=O)oc2c1)NCCN1CCOCC1 | 223 | 2 | 102 | 5 | 4
CCc1noc(C)c1C(=O)N(C)CC(=O)Nc1ccccc1C(F)(F)F | 323 | -3 | 7.5* | 0 | 6
Cc1cccc(NC(=O)Nc2cccnc2)c1C | i | -10 | 104 | -2 | 2
COc1cc(OC)c(N(C)C(=O)c2cn(C)c(=O)c3cc(OC)c(OC)cc23)cc1Cl | 195 | 28 | ? | 54* | -3
CC(=O)OC/C=C(\C)CCC=C(C)C | 370 | 0 | 95 | -2 | -2
CC(Nc1nc(-c2ccc3c(c2)NC(=O)CO3)cs1)c1ccccc1 (stereo not drawn) | 146 | -6 | 99 | 36* | 2
O=C(NC1CSC/C1=N\O)c1ccccc1 (stereo not drawn) | 400 | 14 | 82* | -8 | 3
CC(=O)Nc1ccc(OCC(=O)c2cc(C)ccc2C)cc1 | 369 | 18 | 76 | -3 | 19*
Cc1ccc(N2CC(C(=O)NCCS(=O)(=O)N3CCN(c4ccccc4)CC3)CC2=O)cc1C (stereo not drawn) | 248 | -5 | 99 | 2 | 1
Cc1ccc(S(=O)(=O)N2CC3(O)CN(C(=O)OC(C)C)N(C(=O)OC(C)C)CC3(OC(=O)NCc3ccccc3F)C2)cc1 (stereo not drawn) | . | . | 109 | . | .
O=[N+]([O-])c1ccc(Cl)c(S(=O)(=O)NCCc2ccccn2)c1 | 396 | 8 | . | 2 | 4
SMILES | T cell HTS | Arr AP2 block | Pemphigus Ab inh | HDAC3 inh | LANA-H2B inh
O=c1ccc2cc3c([nH]c4ccc(Br)cc43)oc-2c1O | 535 | 72* | 70 | 38* | -1
Cc1ccccc1NC(=S)NC(=O)COc1ccccc1C | 380 | -16 | . | 2 | -1
CN1CCN(CCNC(=O)Nc2ccccc2C(F)(F)F)CC1 | 286 | 19 | 116 | 1 | 17*
CC1=Nc2ccccc2N=C(NC(=O)c2ccccc2)C1c1ccccc1 (stereo not drawn) | 106 | 8 | 91 | 34* | -6
COc1ccc(CNC(=O)COC(=O)C(CCSC)NC(=O)c2ccco2)cc1OC (stereo not drawn) | 277 | -1 | 105 | -4 | 117*
CN(c1ccc(C(=O)NC2CC3CCC2C3)cc1)S(C)(=O)=O (stereo not drawn) | 455 | 12 | 6.6* | -1 | 2
O=C(COc1ccc(Cl)cc1)Nc1ccc(N2CCN(C(=O)c3ccco3)CC2)cc1 | 320 | 29 | 72* | 2 | 3
O=C(c1cccc(C(F)(F)F)c1)c1c[nH]c(C(=O)NCC2CCCO2)c1 (stereo not drawn) | 136 | 20 | . | 7 | +
Cc1c(-c2ccccc2)oc2c(C(=O)OCC(=O)Nc3ccc(C(N)=O)cc3)cccc2c1=O | 143 | 7 | 86 | -2 | 28*
Cc1ccc(C(C)NC(=O)c2ccncc2)c(C)c1 (stereo not drawn) | 332 | -5 | 108 | -9 | 1
Cc1ccc(S(C)(=O)=O)cc1C(=O)Nc1ccc(S(=O)(=O)Nc2nccs2)cc1 | 360 | -2 | 98 | 2 | 3
NS(=O)(=O)c1ccc(N=Nc2c(O)ccc3ccccc23)cc1 | 684 | -11 | 71* | 2 | -5
Cc1cccc(-n2ncc3c(Nc4ccc(F)cc4)ncnc32)c1 | 271 | 14 | 100 | 0 | -2
COc1cc(/C=C2\SC(=O)N(CCNC(=O)c3sc4cc(F)ccc4c3Cl)C2=O)cc(OC)c1OC | 330 | 11 | 106 | 6 | 15*
N#CC1=C(N)Oc2c(oc(CO)cc2=O)C1c1ccccc1[N+](=O)[O-] (stereo not drawn) | 428 | 10 | 101 | 7 | -1
CCOC(=O)Cn1cnc2sc(C(=O)OC)c(C)c2c1=O | 285 | -5 | 93 | 2 | -2
O=C(COC(=O)/C=C/c1ccccc1)Nc1ccc2c(c1)OCCO2 | 318 | 35 | -4.7* | 0 | 4
O=C(Cc1cccs1)N1CCN(S(=O)(=O)c2cccc([N+](=O)[O-])c2)CC1 | 447 | -1 | 97 | -7 | 11
CS(=O)(=O)N(CC(=O)NCCSc1ccc(Cl)cc1)c1ccc2c(c1)OCO2 | 663 | -6 | 102 | 6 | 19*
Cc1c(Cc2ccccc2)sc(/N=C/c2c(O)ccc3ccccc23)c1C(N)=O | 132 | 5 | 110 | -19 | -4
CC(NC(=O)CNC(=O)c1sc2ccccc2c1Cl)c1cccnc1 (stereo not drawn) | 343 | -1 | 98 | 1 | 22*
Cc1ccc(C)c(OCCC(=O)NCCc2ccc(S(N)(=O)=O)cc2)c1 | 335 | 15 | 110 | -3 | 29*

From PubChem BioAssay
